Sampled rows, rich in hits. Any-hit rate of the full collection: about 1.1%.
NPR1 activator = GC-A (human) enzyme activation; activation, % at 10 µM; 370,000 tested, 0.14% active; HEK293 GC-A cells, cGMP TR-FRET, EC30 ANP; 0% at EC30 ANP, 100% saturating ANP; P16066; in the data active = activation above about 40%
MT1-MMP act inh = blocks activation of human MT1-MMP; P50281; HT1080 RFP-PRO-GFP cells, GFP/RFP ratio fluorescence, overnight; percent of plate control window, DMSO zero; GFP/RFP ratio change, % at 20 µM; 360,000 tested, 0.061% active; AID 651647;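 active = GFP/RFP ratio change of at least 30% with cell ATP level not reduced by more than half and red fluorescence within 50% of control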
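Test system: HT1080 cells expressing an RFP-PRO-GFP fluorescent reporter construct / Compound dosing: single-point 20 µM compound, 1% DMSO / Schedule: cells overnight before dosing, compound overnight, 37 °C, 5% CO2 / Evaluation: GFP/RFP fluorescence ratio / Control set: DMSO and RFP-L50D-GFP cell wells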
NPR2 activator = GC-B (human) receptor activation; P20594; HEK293-GC-B cells, CNP EC30, cGMP TR-FRET; 0% at EC30 CNP, 100% saturating CNP; activation, % at 10 µM; 370,000 tested, 0.11% active;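 active = activation at 10 µM reaching about 35% in either raw or pattern-adjusted values, limit read from the data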
Target sequence (P20594 whole entry, looked up): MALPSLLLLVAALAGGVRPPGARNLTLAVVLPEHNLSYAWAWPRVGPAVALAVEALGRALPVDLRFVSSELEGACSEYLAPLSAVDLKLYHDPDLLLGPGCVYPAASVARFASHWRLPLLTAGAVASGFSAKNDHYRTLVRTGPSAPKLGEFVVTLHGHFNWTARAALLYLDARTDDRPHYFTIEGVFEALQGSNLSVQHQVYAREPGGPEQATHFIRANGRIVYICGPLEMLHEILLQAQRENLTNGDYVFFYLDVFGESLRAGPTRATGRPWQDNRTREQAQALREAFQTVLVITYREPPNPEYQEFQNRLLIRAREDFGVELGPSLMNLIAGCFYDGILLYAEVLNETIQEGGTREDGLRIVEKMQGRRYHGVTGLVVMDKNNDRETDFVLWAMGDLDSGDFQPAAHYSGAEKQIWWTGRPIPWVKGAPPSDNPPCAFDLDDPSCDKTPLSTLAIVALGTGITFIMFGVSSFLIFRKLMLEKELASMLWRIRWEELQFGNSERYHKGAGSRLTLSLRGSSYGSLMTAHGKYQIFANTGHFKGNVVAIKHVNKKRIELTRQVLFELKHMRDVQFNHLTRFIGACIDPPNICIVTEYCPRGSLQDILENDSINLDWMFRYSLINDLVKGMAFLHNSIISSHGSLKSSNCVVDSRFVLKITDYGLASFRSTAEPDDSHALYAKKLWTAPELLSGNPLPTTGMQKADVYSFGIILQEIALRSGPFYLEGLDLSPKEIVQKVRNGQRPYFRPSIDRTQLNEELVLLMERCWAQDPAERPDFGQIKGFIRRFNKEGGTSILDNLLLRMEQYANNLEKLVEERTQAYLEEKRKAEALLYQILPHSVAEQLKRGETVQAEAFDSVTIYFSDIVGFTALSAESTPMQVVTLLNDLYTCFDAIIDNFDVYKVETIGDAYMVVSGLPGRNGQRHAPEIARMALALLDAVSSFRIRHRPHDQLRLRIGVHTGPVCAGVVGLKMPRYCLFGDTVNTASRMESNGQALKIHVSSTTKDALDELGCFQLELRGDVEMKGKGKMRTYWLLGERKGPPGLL
TbMetRS inhib = blocks T. brucei methionyl-tRNA synthetase activity | inhibition, % at 11.9 µM | purified T. brucei MetRS, ATP depletion, Kinase-Glo luminescence | 360,000 tested, 0.4% active;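 active = inhibition above a per-plate cutoff of the control wells' mean inhibition plus 3 SD, cut at about 5.5% in these data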;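 also: 0% = DMSO wells median and 100% = median of wells with control inhibitor compound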
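Assay system: T. brucei methionyl-tRNA synthetase, purified | Medium: HEPES buffer with MgCl2, KCl, DTT, spermine, BSA, pyrophosphatase | Compound: 11.9 µM single point | Incubation: 15 min enzyme-compound preincubation, 2 h reaction, 10 min detection, 25 °C | Measured by: Kinase-Glo luciferase luminescence reporting remaining unconsumed ATP | Measure: % inhibition normalized to control-well medians | Replication: Singlicate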
SKN-1 inh = blocks SKN-1 activity in C. elegans. C. elegans VP596 Pgst-4::GFP/RFP ratio, acrylamide-induced, 24 h. inhibition, % at 21.8 µM. 360,000 tested, 0.49% active;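 active = interference check ratio from 0.5 to 1.5 plus GFP to RFP signal ratio inhibition reaching or exceeding a fixed threshold, cut at about 30% in these data, passing the limit was not always enough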
Bfl-1 A1 inh = inhibitors of the anti-apoptotic protein A1, read as caspase activation; MEF A1-2A-BIM cells, Caspase-Glo 3/7 luminescence, 3 h; percent of clofoctol response, vehicle zero; caspase activation, % (no concentration beside the values); 330,000 tested, 0.066% active; AID 2462;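 active = over half of replicate activation scores above 10%, or exactly half above 10 with the replicate mean above 10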
MT1-MMP act val = MT1-MMP (human) activation inhibition, single-concentration validation; 200 tested, 10% active; shares compounds with MT1-MMP act inh; HT1080 RFP-PRO-GFP cells, GFP and RFP fluorescence ratio, overnight; inhibition, % at 20 µM;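 active = inhibition of at least 50% in the primary cell screen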
Starred values were filed as active, the others as inactive; / = not tested or not shown.

SMILES | NPR1 activator | MT1-MMP act inh | NPR2 activator | TbMetRS inhib | SKN-1 inh | Bfl-1 A1 inh | MT1-MMP act val
O=C(NCc1ccc(F)cc1)C1CCCN(c2nc3ccccc3o2)C1 (stereo not drawn) | -5 | / | 1 | / | / | / | /
O=C(OC1CCOC1=O)c1ccc(CO)cc1 (stereo not drawn) | 1 | 4 | -3 | 0 | -5 | -1 | /
Nc1nc(-c2ccc(Cl)cc2)c(N=Nc2ccc(S(=O)(=O)N3CCOCC3)cc2)s1 | 5 | 57* | 4 | 0 | 25 | 0 | 55*
CC1=NN(c2ccc(Cl)cc2)C(=O)C1C(c1cccc(O)c1)c1c(C)[nH]n(-c2ccc(Cl)cc2)c1=O (stereo not drawn) | / | 14 | / | 0 | 3 | 0 | /
Cc1ccc(S(=O)(=O)/N=C2\C=C(NS(=O)(=O)c3ccccc3)C(=O)c3ccccc32)c(C)c1 | -6 | 39* | -4 | -1 | -14 | / | 29
COc1ccc(-c2oc3ccc(-c4ccc(OC)nc4)cc3c2C#CC2(O)CCCCC2)cc1 | -1 | 32* | 5 | -1 | 15 | 1 | 10
COC(=O)c1[nH]c2cc(OC)ccc2c1NC(=O)c1c(F)cccc1F | -4 | -1 | -1 | 0 | -12 | 0 | /
COc1cccc(N2CCN(CC(=O)NCc3ccccc3C)CC2)c1 | -1 | / | 12 | / | / | / | /
CN1CCN(CCNC(=O)Nc2ccc(Cl)cc2)CC1 | -2 | -1 | 1 | -1 | 0 | 4 | /
CCCc1ccc(Oc2c(-c3ccc(O)c(C)c3O)n[nH]c2C)cc1 | 19 | 4 | -1 | 0 | -23 | -2 | /
CCCCn1c(NC(=O)c2ccccc2Cl)c(C#N)c2nc3ccccc3nc21 | / | -131 | / | 5 | 33 | 0 | /
O=C(C1=C[C@H](c2csc3ccccc23)C[C@H](OCCCCO)O1)N1CCN(Cc2ccc3c(c2)OCO3)CC1 | -5 | -3 | -6 | 0 | 3 | -1 | /
Cc1cc2ccccc2n1CCNC(=O)C(C)Oc1ccccc1 (stereo not drawn) | -1 | 38* | -4 | -1 | 36 | 0 | 5
CC(C)CNC(=O)OCc1cn(Cc2ccccc2Cl)nn1 | 4 | / | 4 | / | / | / | /
COc1ccc(C(CNC(=O)c2c(C)nn(Cc3ccc(C)cc3)c2Cl)N2CCOCC2)cc1 (stereo not drawn) | 2 | 32* | 2 | -1 | -1 | 0 | 8
CC(=O)Nc1ccc(S(=O)(=O)NCc2ccc3[nH]c(C)cc3c2)cc1 | 2 | 31* | -2 | 0 | 21 | 0 | 17
CC1CC(C)CN(C(=O)c2ccc3c(c2NCCO)C(=O)c2ccccc2C3=O)C1 (stereo not drawn) | -5 | 60* | -6 | 0 | 36* | 0 | 45
